IMP-1 inhibitor – blocks Pseudomonas aeruginosa IMP-1 metallo-beta-lactamase. inhibition, % at 5.6 µM. purified IMP-1, nitrocefin hydrolysis, epi-absorbance fluorescence. hit rate 0.45% among 290,000;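 active = inhibition above the mean plus 3 SD of all compounds in the same screening run, cut at about 4.5% in these data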;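 note: 0% = IMP-1 with DMSO and 100% = DMSO wells lacking enzyme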
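Material – recombinant IMP-1 enzyme, purified · Amount – IMP-1 0.2 nM before substrate addition · Medium – HEPES buffer pH 7.1 with ZnSO4 and Brij 35 · Timing – 25 °C, 15 min preincubation, 25 min reaction · Measured by – plate fluorescence quenching by hydrolysis product, ex 480/em 530 nm · Read-out – percent enzyme inhibition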
PHOSPHO1 block – PHOSPHO1 (human) inhibition | AID 1565 | inhibition, % at 13.3 µM | Q8TCT1 | hit rate 1.1% among 290,000 | recombinant PHOSPHO1, absorbance phosphatase assay; in the data active = inhibition above about 60%
Target sequence (Q8TCT1 whole entry, looked up): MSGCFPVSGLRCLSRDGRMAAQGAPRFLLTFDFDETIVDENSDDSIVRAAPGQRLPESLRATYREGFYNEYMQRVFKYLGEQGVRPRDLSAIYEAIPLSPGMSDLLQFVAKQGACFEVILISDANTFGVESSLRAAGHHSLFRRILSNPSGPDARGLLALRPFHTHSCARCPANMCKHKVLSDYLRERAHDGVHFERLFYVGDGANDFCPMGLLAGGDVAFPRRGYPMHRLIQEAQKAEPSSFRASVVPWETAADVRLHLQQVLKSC
core dimer inh – blocks dimerization of HCV core protein | TR-FRET GST/Flag-core106 dimerization, 1536-well | hit rate 0.33% among 300,000 | inhibition, % at 5 µM | AID 1899;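 active = inhibition above the mean of all tested compounds plus 3 SD, set per screening campaign, cut at about 45% in these data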
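System: GST/Flag-tagged HCV core106 proteins. Incubation: compound-protein-antibody incubation 4 h at 22.5 °C. Technique: HTRF with 340 nm excitation, 617/671 nm emission. Medium: KF-containing HEPES buffer, pH 7.45, DTT, CHAPS, BSA. Read-out: inhibition (%) from 671 over 617 nm ratio. Also added: Eu(K)-anti-GST 90 ng/mL plus XL665-anti-Flag 1 µg/mL.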
UBC9 SUMO inh – inhibitors of human SUMOylation (UBC9); HTRF SUMOylation assay, SAE1/SAE2 + UBC9, in vitro; AID 2006; inhibition, % at 35 µM; hit rate 0.36% among 290,000; in the data active = inhibition above about 50%, passing the limit was not always enough
Target sequence (P63279 whole entry, looked up): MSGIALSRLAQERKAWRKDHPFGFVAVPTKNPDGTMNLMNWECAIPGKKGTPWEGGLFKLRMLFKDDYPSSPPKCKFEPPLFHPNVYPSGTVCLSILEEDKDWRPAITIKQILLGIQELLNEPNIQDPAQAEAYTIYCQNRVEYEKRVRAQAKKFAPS
VIM-2 inhibitor – inhibitors of Pseudomonas aeruginosa VIM-2 metallo-beta-lactamase; purified VIM-2, nitrocefin hydrolysis, epi-absorbance fluorescence; inhibition, % at 5.6 µM; hit rate 0.89% among 290,000; AID 1527;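 active = inhibition above the mean of all tested compounds plus 3 SD, cutoff set per screening run, cut at about 7.5% in these data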;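 note: red hydrolysis product quenches plate fluorescence so inhibitors raise well fluorescence; 0% = enzyme with DMSO and 100% = DMSO without enzyme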
NS3 helicase inh – HCV NS3 helicase inhibition; NS3 helicase DNA unwinding, Cy5 molecular beacon fluorescence; inhibition, % at 10.9 µM; hit rate 0.56% among 290,000;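 active = inhibition above the mean of all tested compounds plus 3 SD, set per campaign, cut at about 35% in these data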;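 note: 0% = DMSO wells and 100% = thioflavine S control wells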
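assay system = NS3 helicase fragment of HCV | buffer or medium = MOPS pH 6.5, MgCl2, DTT, Tween20, BSA | timing = 60 min unwinding reaction at 25 °C after ATP addition | signal = Cy5 beacon fluorescence read at start and 1 h | read-out basis = % inhibition of unwinding | control set = low DMSO, high thioflavine S at 110 µM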
The depositor's hits bear a star; . = not tested or not shown. Shown are actives, neighbours in structure and some others; about 3.1% of the full set was active somewhere.

SMILES	IMP-1 inhibitor	PHOSPHO1 block	core dimer inh	UBC9 SUMO inh	VIM-2 inhibitor	NS3 helicase inh
Cc1ccc(-n2c(SCc3cc(=O)n4ccsc4n3)nnc2-c2cccnc2)c(C)c1	-2.4	61.1*	9.9	15.5	-2.4	10.6
Cc1onc(-c2ccccc2Cl)c1C(=O)Nc1ccc(-c2nnc3n2CCCCC3)cc1	-2.8	45.2	5.2	10.5	-2.7	-6.6
CC(=O)Nc1ccc(S(=O)(=O)N2CCN(Cc3csc(C)n3)CC2)cc1	-1.6	36.4	-8.3	16.8	3.5	4.4
CC[C@@]1(O)C(=O)OCc2c1cc1n(c2=O)Cc2cc3c(N)cccc3nc2-1	.	4.5	-8.8	94.6*	.	.
CCCc1cc(=O)oc2cc(C)cc(OCC(=O)Nc3cccnc3)c12	-5.4	61.6*	-15.4	29.8	11.5*	-2.2
Cc1[nH]n(-c2ccccc2)c(=S)c1C=Nc1cccc([N+](=O)[O-])c1	-0.6	107.1*	-17.7	-8.9	1.0	6.7
Oc1c(Br)cc(/C=N/Nc2ccc(Cl)nn2)cc1Br	-6.3	.	-23.0	27.4	-2.5	17.3
C=CCn1c2ccccc2c2nnc(SCCCn3c(=O)[nH]c4ccccc43)nc21	-0.6	-4.0	.	20.2	6.0	-8.3
CC(C)(C)c1ccc(C(=O)NC(=S)NCc2ccco2)cc1	-3.3	36.6	-0.1	-8.2	-2.8	15.3
C=CCn1c(=O)/c(=C2/SC(C)=C(C)N2CC)s/c1=C1/C(=O)N(C)C(=S)N1c1ccccc1	-0.4	.	.	.	-1.1	8.6
CCCCNC(=O)OCC(CC)NC(=O)OCC(C)C (stereo unspecified)	8.7*	58.3	8.8	8.2	-4.2	2.7
COc1cccc(NC(=O)Nc2nnc(-c3ccccc3SCc3ccccc3)s2)c1	0.5	9.7	-6.0	55.2*	-0.4	-5.8
NC(=O)c1ccc(NC(=O)CN2CCN(C(=O)c3ccco3)CC2)cc1	-1.1	22.3	0.8	14.4	-2.0	2.5
O=C1CSC(=S)N1c1ccc(F)cc1	0.0	15.9	-4.7	20.7	-0.3	-10.3
O=C(Nc1ccc(NC(=O)C2CCCCC2)nc1)c1cccc(F)c1	-2.4	6.2	.	15.7	-4.9	6.8
CCOc1ccc(NC(=O)NCc2ccco2)cc1	-1.7	67.1*	-1.7	4.7	-0.9	7.4
O=C(O)CSc1cc(C(=O)c2cc(F)ccc2O)cn2c(=O)c3c(-c4ccccc4)csc3nc12	-3.3	37.7	51.8*	62.0	-4.0	22.7
Cc1ccc(-n2c(C)cc(C(=O)CSc3nncs3)c2C)cc1	-1.9	89.4*	10.2	27.6	-5.2	10.7
CC(=O)Oc1cccc(/C=c2\sc3nc(-c4ccco4)nn3c2=O)c1	-1.0	24.2	7.2	8.1	-1.4	23.9
COc1cc(C2C(C#N)=C(N)Oc3cc(C)oc(=O)c32)cc2c1OCO2 (stereo unspecified)	-2.1	-20.6	65.3*	26.9	-0.4	13.3
O=c1[nH]c2c(cnn2-c2ccc(Cl)cc2)c(=O)n1-c1cccc(Cl)c1	-1.1	25.4	2.4	1.5	-3.1	-0.5
COc1ccc(C(=O)NCCN2CCCC2)cc1[N+](=O)[O-]	-1.3	13.8	-2.0	8.9	1.9	-3.2
Cc1cc(C)cc(N2CC(C)Cn3c2nc2c3c(=O)[nH]c(=O)n2C)c1 (stereo unspecified)	-4.7	19.9	-6.0	-2.7	8.6*	-10.1
Cc1nn(-c2ccccc2)c(Cl)c1/C=C1\SC(=S)NC1=O	-4.4	64.0*	12.5	11.3	-8.7	1.8
CC(C)(c1ccccc1)c1ccc(OCCN2CCOCC2)cc1	4.9*	-5.7	4.8	2.2	1.4	-21.6
SMILES	IMP-1 inhibitor	PHOSPHO1 block	core dimer inh	UBC9 SUMO inh	VIM-2 inhibitor	NS3 helicase inh
COc1ccccc1NC(=O)Cc1cccs1	-1.8	-13.5	6.5	17.7	-4.0	5.4
CCc1ccc(NC(=S)NC(=O)c2c(-c3ccccc3Cl)noc2C)cc1	-0.1	28.5	4.3	2.6	-0.9	3.5
CSC1=NC2C(N1)N(C)C(=O)N2C (stereo unspecified)	-1.2	78.3*	-10.8	0.1	0.3	5.9
Cc1ccc(CN2CCN(CC(=O)N/N=C/c3ccc(C)o3)CC2)cc1	-3.5	3.6	-1.0	-4.8	-3.9	-1.0
CN(C(=O)C1CCCO1)C1CCS(=O)(=O)C1 (stereo unspecified)	.	.	-1.1	.	.	.
O=C1N=C(c2ccccc2)S/C1=C\c1cccs1	-5.9	95.4*	1.3	10.8	-3.9	14.0
Cn1c(=S)[nH]c2ccccc21	-5.8	73.9*	2.4	27.5	-1.8	-1.5
Cc1oc2c(c(C)cc3oc(=O)c(CC(=O)N[C@H](C(=O)O)C(C)C)c(C)c32)c1C	-2.5	29.9	.	50.8*	3.0	7.3
COc1ccc(-c2cc(OC(=O)c3ccc(F)cc3)c3c(C)oc(C)c3c(=O)c2)cc1	4.9*	26.3	37.3	-14.9	-1.6	28.4
CC(NC(=O)CCCc1ccccc1)c1ccncc1 (stereo unspecified)	-4.0	35.6	-15.9	8.7	-3.3	1.8
CC1=NN(c2ccc(Cl)c(C(=O)O)c2)C(=O)/C1=C\c1ccc(-c2ccc(C(=O)O)cc2)o1	7.7*	-113.5	.	81.7*	-2.1	0.3
COc1ccc(OC)c(CCNC(=O)CN2C(=O)CCSc3ccccc32)c1	-2.1	2.5	-3.1	13.0	-2.7	5.1
C[C@H](Nc1ncnc2sc3c(c12)CCC3)C(=O)O	-2.5	66.4*	-2.2	19.7	0.1	-3.1
CCOc1ccccc1NC(=O)C1CCN(c2ccc(S(=O)(=O)N3CCCC3)cc2)CC1	1.1	78.5*	9.9	7.7	1.8	-5.0
CCCN(CC(=O)Nc1cc(Cl)ccc1Cl)C(=O)c1ccccc1SCC(=O)N1CCCC1	.	.	7.0	.	.	.
O=C(Nc1ccccc1N1CCCC1)c1cccc(F)c1	-3.0	.	4.5	4.4	-1.8	-6.0
N#CCc1cc2ccc3cccc4ccc(c1)c2c34	-1.9	27.4	-0.7	19.8	-1.8	-3.9
NC(=S)N/N=C/c1ccc(-c2cc(Cl)ccc2Cl)o1	-6.5	93.1*	37.8	21.1	-1.5	5.9
O=C(CN1C(=O)/C(=C/c2ccc(F)cc2)SC1=S)NC1CCS(=O)(=O)C1 (stereo unspecified)	10.5*	52.8	-0.2	21.3	0.9	9.8
O=C1CC(c2ccco2)Cc2nc(Nc3nc(-c4ccccc4)c4ccccc4n3)ncc21 (stereo unspecified)	-3.7	8.6	59.1*	20.0	-1.5	6.8
Clc1ccccc1Cc1noc(CN2CCCCC2CCc2ccccn2)n1 (stereo unspecified)	-3.5	31.1	8.2	-6.3	-1.3	-1.9
CC(C)(C)NC(=O)CON=C1c2ccccc2-c2ccccc21	-1.5	-4.4	-4.7	-4.8	-3.9	-8.5

Source: PubChem
